Assay results: ChEMBL document CHEMBL1148762, “Lysosome and HER3 (ErbB3) selective anticancer agent kahalalide F: semisynthetic modifications and antifungal lead-exploration studies” (J Med Chem, 2007)
≈ marks a conversion by molar mass, not a printed value. Calls of active or inactive are those of the source. No cut-off for these calls is given here.

Assays:
[1] = test system: Mycobacterium tuberculosis; experiment: Antibacterial activity against Mycobacterium tuberculosis H37Rv at 16 ug/mL by micro plate alamar blue assay; assay type: functional
In short: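 M. tuberculosis H37Rv ATCC 27294 grown in BACTEC 12B medium; microplate Alamar blue assay (MABA). Primary screen at a single concentration of 16 µg/mL, read as percent inhibition.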

[2] = test system: Mycobacterium tuberculosis; experiment: Antibacterial activity against Mycobacterium tuberculosis H37Rv by micro plate alamar blue assay; assay type: functional
[3] = test system: Aspergillus fumigatus; experiment: Antimicrobial activity against Aspergillus fumigatus ATCC 90906; assay type: functional, organism-based
[4] = test system: Cryptococcus neoformans; experiment: Antimicrobial activity against Cryptococcus neoformans ATCC 90113; assay type: functional, organism-based
[5] = test system: Candida albicans; experiment: Antimicrobial activity against Candida albicans ATCC 90028; assay type: functional, organism-based
[6] = test system: Mycobacterium intracellulare; experiment: Antimicrobial activity against Mycobacterium intracellular ATCC 23068; assay type: functional, organism-based
[7] = test system: Fusarium proliferatum; experiment: Fungistatic activity against Fusarium proliferatum at 30 uM after 72 hrs by microtiter plate assay; assay type: functional, organism-based
In short: (§1)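 Conidia come from 7-day potato dextrose agar cultures, filtered and set photometrically (625 nm) to 3 × 10^5 conidia/mL. They are exposed to compound at 30 µM in 96-well microdilution broth at 24 ± 1 °C under a 12 h photoperiod. After 72 h, 20 µL per well is subcultured on drug-free potato dextrose agar at 28 °C for 3 days. No regrowth is scored fungicidal; regrowth is scored fungistatic.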

[8] = test system: Fusarium solani; experiment: Fungicidal activity against Fusarium solani at 30 uM after 72 hrs by microtiter assay; assay type: functional, organism-based
In short: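 After 72 h of microtiter broth exposure at 30 µM, 20 µL from each well was plated onto compound-free potato dextrose agar and incubated 3 days at 28 °C. No regrowth was scored fungicidal; regrowth was scored fungistatic.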

[9] = test system: Fusarium oxysporum; experiment: Fungistatic activity against Fusarium oxysporum at 30 uM after 72 hrs by microtiter plate assay; assay type: functional, organism-based; in short: as §1
[10] = test system: SK-OV-3; experiment: Cytotoxicity against human SK-OV3 cells; assay type: functional
In short: (§2)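 NCI Developmental Therapeutics Program cell panel. GI50 is the concentration that reduces growth of treated cells to half that of untreated controls. TGI is the concentration that completely halts growth.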

[11] = test system: ACHN; experiment: Cytotoxicity against human ACHN cells; assay type: functional; in short: as §2
[12] = test system: PC-3; experiment: Cytotoxicity against human PC3 cells; assay type: functional; in short: as §2
[13] = test system: DU-145; experiment: Cytotoxicity against human DU145 cells; assay type: functional; in short: as §2
[14] = test system: Hs-578T; experiment: Cytotoxicity against human HS578T cells; assay type: functional; in short: as §2
[15] = test system: A549; experiment: Cytotoxicity against human A549 cells; assay type: functional; in short: as §2
[16] = test system: NCI-H322M; experiment: Cytotoxicity against human NCI-H322M cells; assay type: functional; in short: as §2
[17] = test system: RPMI-8226; experiment: Cytotoxicity against human RPMI8226 cells; assay type: functional; in short: as §2
[18] = test system: COLO 205; experiment: Cytotoxicity against human COLO205 cells; assay type: functional; in short: as §2
[19] = test system: HCC 2998; experiment: Cytotoxicity against human HCC2998 cells; assay type: functional; in short: as §2
[20] = test system: HCT-15; experiment: Cytotoxicity against human HCT15 cells; assay type: functional; in short: as §2
[21] = test system: HT-29; experiment: Cytotoxicity against human HT29 cells; assay type: functional; in short: as §2
[22] = test system: KM12; experiment: Cytotoxicity against human KM12 cells; assay type: functional; in short: as §2
[23] = test system: SNB-75; experiment: Cytotoxicity against human SNB75 cells; assay type: functional; in short: as §2
[24] = test system: UACC-257; experiment: Cytotoxicity against human UACC257 cells; assay type: functional; in short: as §2

Which results are given for `CO[C@H]1/C=C/O[C@@]2(C)Oc3c(C)c(O)c4c(O)c(c(/C=N/N5CCN(C)CC5)c(O)c4c3C2=O)NC(=O)/C(C)=C\C=C\[C@H](C)[C@H](O)[C@@H](C)[C@@H](O)[C@@H](C)[C@H](OC(C)=O)[C@@H]1C` [RIFAMPIN]?
inhibition at 16 µg/mL [1]: 93%; MIC [2]: 0.08 µg/mL (≈ 0.0972 µM)

Which results are given for `C/C=C1\NC(=O)[C@H](Cc2ccccc2)NC(=O)[C@@H](C(C)C)NC(=O)[C@@H]([C@@H](C)CC)NC(=O)[C@H](NC(=O)[C@H](NC(=O)[C@H](CCCN(CCCCCC)CCCCCC)NC(=O)[C@H]2CCCN2C(=O)[C@H](NC(=O)[C@@H](NC(=O)[C@@H](NC(=O)[C@H](NC(=O)CCCC(C)C)C(C)C)[C@@H](C)O)C(C)C)C(C)C)[C@@H](C)CC)[C@@H](C)OC(=O)[C@H](C(C)C)NC1=O`?
MFC [3]: > 20 µM; MIC [3]: > 20 µM; MFC [4]: > 20 µM; MIC [4]: > 20 µM; MFC [5]: > 20 µM; MIC [5]: > 20 µM; MBC [6]: > 20 µM; MIC [6]: > 20 µM; inhibition at 16 µg/mL [1]: 91%; MIC [2]: 9.4 µg/mL (≈ 5.71 µM)

For `C/C=C1\NC(=O)[C@H](Cc2ccccc2)NC(=O)[C@@H](C(C)C)NC(=O)[C@@H]([C@@H](C)CC)NC(=O)[C@H](NC(=O)[C@H](NC(=O)[C@H](CCCNCCCCCC)NC(=O)[C@H]2CCCN2C(=O)[C@@H](NC(=O)[C@H](NC(=O)[C@H](NC(=O)[C@@H](NC(=O)CCCC(C)C)C(C)C)[C@H](C)O)C(C)C)C(C)C)[C@@H](C)CC)[C@@H](C)OC(=O)[C@H](C(C)C)NC1=O`, which Activity [7] is on record?
The Activity was “Active”.

And the Activity [8]?
Its Activity is “Active”.

What about the Activity [9] of the same compound?
The Activity was “Active”.

Which GI50 [10] does the source give for `CC(=O)O[C@H]1C(=O)[C@@]2(C)[C@H]([C@H](OC(=O)c3ccccc3)[C@]3(O)C[C@H](OC(=O)[C@H](O)[C@@H](NC(=O)c4ccccc4)c4ccccc4)C(C)=C1C3(C)C)[C@]1(OC(C)=O)CO[C@@H]1C[C@@H]2O` [PACLITAXEL] here?
Its GI50 is 8 nM.

What about the TGI [10] of the same compound?
Its TGI is 15800 nM.

What about the GI50 [11] of the same compound?
Its GI50 is 398 nM.

What about the TGI [11] of the same compound?
The TGI was 12600 nM.

What about the GI50 [12] of the same compound?
Its GI50 is 4 nM.

What about the TGI [12] of the same compound?
Its TGI is 10000 nM.

And the GI50 [13]?
Its GI50 is 5 nM.

What about the TGI [13] of the same compound?
Its TGI is 794 nM.

What about the GI50 [14] of the same compound?
Its GI50 is 3 nM.

And the TGI [14]?
The TGI was 100 nM.

What about the GI50 [15] of the same compound?
Its GI50 is 4 nM.

And the TGI [15]?
Its TGI is 25100 nM.

And the GI50 [16]?
The GI50 was 13 nM.

And the TGI [16]?
The TGI was 6310 nM.

And the GI50 [17]?
The GI50 was 2 nM.

What about the TGI [17] of the same compound?
The TGI was 5010 nM.

What about the GI50 [18] of the same compound?
Its GI50 is 3 nM.

And the TGI [18]?
The TGI was 316 nM.

What about the GI50 [19] of the same compound?
The GI50 was 3 nM.

What about the TGI [19] of the same compound?
The TGI was 126 nM.

What about the GI50 [20] of the same compound?
The GI50 was 158 nM.

What about the TGI [20] of the same compound?
The TGI was 15800 nM.

What about the GI50 [21] of the same compound?
The GI50 was 2 nM.

What about the TGI [21] of the same compound?
Its TGI is 251 nM.

And the GI50 [22]?
Its GI50 is 4 nM.

And the TGI [22]?
The TGI was 15800 nM.

And the GI50 [23]?
The GI50 was 4 nM.

What about the TGI [23] of the same compound?
Its TGI is 126 nM.

And the GI50 [24]?
Its GI50 is 40 nM.

And the TGI [24]?
The TGI was 25100 nM.

What does the source list for `C/C=C1\NC(=O)[C@H](Cc2ccccc2)NC(=O)[C@@H](C(C)C)NC(=O)[C@@H]([C@@H](C)CC)NC(=O)[C@H](NC(=O)[C@H](NC(=O)[C@H](CCCNCc2ccc(F)cc2)NC(=O)[C@H]2CCCN2C(=O)[C@@H](NC(=O)[C@H](NC(=O)[C@H](NC(=O)[C@@H](NC(=O)CCCC(C)C)C(C)C)[C@H](C)O)C(C)C)C(C)C)[C@@H](C)CC)[C@@H](C)OC(=O)[C@H](C(C)C)NC1=O`?
Activity [7]: Active; Activity [8]: Active; Activity [9]: Active
